ChEMBL document CHEMBL1125659, “Optical isomers of rocastine and close analogues: synthesis and H1 antihistaminic activity of its enantiomers and their structural relationship to the classical antihistamines” (J Med Chem, 1991)

Assays:
Cavia porcellus [1] = assay: Protection against histamine-induced lethality in guinea pig at 1 hr pretreatment time upon peroral administration.; type: functional; settings: po
In short: (§1)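 Female English short-hair guinea pigs (250–500 g), fasted overnight, dosed orally by gavage at set times before intravenous histamine challenge (1.2 mg/kg). Survival at 24 h postchallenge scored as protection. Groups of 5–10 animals per treatment; ED50 by Litchfield–Wilcoxon or computer probit analysis.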

Cavia porcellus [2] = assay: Protection against histamine-induced lethality in guinea pig at 24 hr pretreatment time upon peroral administration; type: functional; settings: po; in short: as §1
Cavia porcellus [3] = assay: Protection against histamine-induced lethality in guinea pig at 6 hr pretreatment time upon peroral administration.; type: functional; settings: po; in short: as §1
Histamine H1 receptor [4] = target: T1, Histamine H1 receptor (Cavia porcellus, UniProt P31389); assay: Inhibition of [3H]mepyramine binding to the histamine receptor in guinea pig cortex; type: tissue-based
In short: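 Cerebral cortex from female Dunkin-Hartley guinea pigs (200–500 g) homogenized in cold 50 mM Na/K phosphate pH 7.5, washed by three 48000g 4 °C spins, used fresh same day. [3H]mepyramine (15 nM stock, 23 Ci/mmol) incubated with membranes 20 min at 25 °C; filtration, scintillation counting. Six concentrations in triplicate; IC50 by linear/nonlinear curve fitting.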

Histamine H1 receptor [5] = target: T1, Histamine H1 receptor; assay: Inhibition of [3H]mepyramine binding to the Histamine H1 receptor in guinea pig cortex; type: tissue-based
In short: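 Cerebral cortex from female Dunkin-Hartley guinea pigs (200–500 g) homogenized in cold 50 mM Na/K phosphate pH 7.5, washed by three 48000g 4 °C spins, used fresh same day. Six concentrations in triplicate; IC50 by linear/nonlinear curve fitting.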

Cavia porcellus [6] = assay: Protection against histamine-induced lethality in guinea pig at 24 hr pretreatment time upon peroral administration.; type: functional; settings: po; in short: as §1

T1 sequence (P31389 whole entry): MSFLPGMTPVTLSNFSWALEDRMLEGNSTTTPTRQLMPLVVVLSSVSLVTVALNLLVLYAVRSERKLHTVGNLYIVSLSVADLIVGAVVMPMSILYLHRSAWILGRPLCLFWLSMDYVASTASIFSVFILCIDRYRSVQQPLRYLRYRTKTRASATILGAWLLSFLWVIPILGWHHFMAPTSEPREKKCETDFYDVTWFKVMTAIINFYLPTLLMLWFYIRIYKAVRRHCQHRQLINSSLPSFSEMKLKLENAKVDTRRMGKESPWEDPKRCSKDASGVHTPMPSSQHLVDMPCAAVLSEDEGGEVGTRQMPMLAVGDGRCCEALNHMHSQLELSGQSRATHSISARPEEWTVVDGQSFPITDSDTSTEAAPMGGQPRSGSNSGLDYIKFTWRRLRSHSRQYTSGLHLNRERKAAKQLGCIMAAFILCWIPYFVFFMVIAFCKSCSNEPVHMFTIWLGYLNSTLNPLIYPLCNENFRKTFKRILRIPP

`CN(C)CC[C@@H]1CN(C)C(=S)c2cc(Cl)cnc2O1` was tested, and the ED50 (Cavia porcellus [1]) was 0.013 mg/kg, the ED50 (Cavia porcellus [2]) was 58 mg/kg and the ED50 (Cavia porcellus [3]) was 0.15 mg/kg. For the same compound, the IC50 (Histamine H1 receptor [4]) was 1.9 nM.
`CN(C)CCC(c1ccccn1)c1ccc(Cl)cn1` (configuration not stated) gave an ED50 (Cavia porcellus [1]) of 0.009 mg/kg and an IC50 (Histamine H1 receptor [5]) of 24 nM.
`CN1C[C@H](CCN2CCC2)Oc2ncc(Cl)cc2C1=S` was tested, and the ED50 (Cavia porcellus [1]) was 8.28 mg/kg and the IC50 (Histamine H1 receptor [5]) was 870 nM.
In the case of `CN(C)CCC(c1ccc(Cl)cc1)c1ccc(Cl)cn1` (configuration not stated), the ED50 (Cavia porcellus [1]) is reported as greater than 10 mg/kg and the IC50 (Histamine H1 receptor [5]) is reported as 430 nM.
`CN(C)CC[C@H]1CN(C)C(=S)c2cccnc2O1` was tested, and the ED50 (Cavia porcellus [1]) was 23 mg/kg and the IC50 (Histamine H1 receptor [5]) was 21000 nM.
`CN1C[C@@H](CCN2CCC2)Oc2ncc(Cl)cc2C1=S` was tested, and the ED50 (Cavia porcellus [1]) was 0.0054 mg/kg, the ED50 (Cavia porcellus [6]) was 0.21 mg/kg and the ED50 (Cavia porcellus [3]) was 0.0078 mg/kg. It also gave an IC50 (Histamine H1 receptor [4]) of 0.26 nM.
`CN(C)CCC(c1ccc(Cl)cc1)c1ccccn1` (configuration not stated) [CHLORPHENIRAMINE] was tested, and the ED50 (Cavia porcellus [1]) was 0.18 mg/kg.
`CN(C)CC[C@@H]1CN(C)C(=S)c2cccnc2O1` was tested, and the ED50 (Cavia porcellus [1]) was 0.07 mg/kg, the ED50 (Cavia porcellus [3]) was 2.96 mg/kg and the IC50 (Histamine H1 receptor [4]) was 30 nM.
`CN(C)CC[C@H]1CN(C)C(=S)c2cc(Cl)cnc2O1` was tested, and the ED50 (Cavia porcellus [1]) was 66.8 mg/kg and the IC50 (Histamine H1 receptor [5]) was 11900 nM.
